Results from publication PMC6030701 (EMBO Reports, 2018).

Experiments:
[1] = tested on: RD/LD mutant MSP domain of MOSPD2; assay: Liposome aggregation; format: biochemical; settings: DLS, 25°C, FFAT peptide 380 nM, RD/LD mutant MSP 760 nM
MSP domain of MOSPD2 = biological target: T1, MSP domain of MOSPD2 (Homo sapiens, UniProt Q8NHP6); assay: Liposome aggregation; format: biochemical; settings: DLS, 25°C
T1 sequence (Q8NHP6 282-490): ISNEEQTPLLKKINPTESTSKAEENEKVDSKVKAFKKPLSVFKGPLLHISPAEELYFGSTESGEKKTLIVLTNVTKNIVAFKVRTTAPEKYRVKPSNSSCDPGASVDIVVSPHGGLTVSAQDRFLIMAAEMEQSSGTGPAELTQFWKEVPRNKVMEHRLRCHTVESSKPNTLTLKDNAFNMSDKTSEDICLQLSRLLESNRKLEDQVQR

STARD3 = assay: MSP domain pull-down, STARD3; format: binding; settings: 6His MSP on NTA-Ni2+ resin, HeLa/STARD3 protein extract, Western blot
In short: (§1)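 6His-tagged MSP domain (residues 282–490), from E. coli BL21 DE3 (1 mM IPTG, 20°C, 16 h), purified on Ni-NTA and by gel filtration. HeLa stable-line extract in PDB2 incubated 2.5 h, 4°C. Laemmli elution; blotted for STARD3, His, actin.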

STARD3 FA/YA = assay: MSP domain pull-down, STARD3 FA/YA mutant; format: binding; settings: 6His MSP on NTA-Ni2+ resin, HeLa/STARD3 FA/YA protein extract, Western blot
In short: as §1

SEC = biological target: the molecule itself; assay: SEC

What does the source list for “WCSGKGDMSDEDDENEFFDAPEIITMPENLGH [FFAT‐containing peptide]”?
liposome aggregation [1]: no aggregation was observed; size of liposome aggregates at end of kinetics (MSP domain of MOSPD2; FFAT peptide 380 nM, MSP MOSPD2 WT 760 nM): 479 ± 87 nm; size of free liposomes (MSP domain of MOSPD2; size distribution analysis): 97 ± 15 nm

B1: wild‐type MSP domain of MOSPD2: recombinant MSP domain of MOSPD2 [282–490], expressed in E. coli (protein)
chain: T1 sequence (Q8NHP6 282-490)
modifications: left off: 6His, C-terminal, kept
What does the source list for B1?
interaction with STARD3 (STARD3): interacted specifically with STARD3; interaction with STARD3 FA/YA (STARD3 FA/YA): not with the STARD3 FA/YA mutant

B2: MSP domain and coiled‐coil of VAP‐A [8–212], wild type (domain or fragment, human, UniProt Q9P0L0 8-212, looked up)
chain: MAKHEQILVLDPPTDLKFKGPFTDVVTTNLKLRNPSDRKVCFKVKTTAPRRYCVRPNSGIIDPGSTVTVSVMLQPFDYDPNEKSKHKFMVQTIFAPPNTSDMEAVWKEAKPDELMDSKLRCVFEMPNENDKLNDMEPSKAVPLNASKQDGPMPKPHSVSLNDTETRKLMEECKRLQGEMMKLSEENRHLRDEGLRLRKVAHSDKP
Which “stoichiometry N” value (SEC) does the source give for B2 here?
The value was 2.
